# In the library only some 4.1% were active in any assay of this set; here they are far more common.
# MC4R ag barr = MC4R agonists recruiting beta-arrestin, primary screen, cell-based, luminescence, agonist arm of biased-ligand search. hit rate 0.98% among 360,000. Melanocortin receptor 4 (Homo sapiens), P32245. activation, % at 8.9 µM. U2OS MC4R beta-arrestin complementation; percent of melanotan II response, DMSO zero;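 active = activation above a per-plate cutoff, the mean activation of sample wells on that plate plus 3 SD, cut at about 8% in these data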
# MPTP inh = mitochondrial permeability transition pore inhibitors, primary screen, biochemical, isolated mouse mitochondria, absorbance; Ca2+ swelling absorbance, 30 min; inhibition, % at 10 µM; hit rate 1.4% among 360,000;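 active = inhibition of 50% or more, scaled per plate between neutral and stimulator controls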
# ATG4B inh = ATG4B protease inhibitors, primary screen, biochemical, fluorescence, uHTS; inhibition, % at 8.33 µM; ATG4B cleavage of LC3-PLA2, NBD-HPC fluorescence, 1 h; AID 504462, 2011; hit rate 0.51% among 340,000; Cysteine protease ATG4B (Homo sapiens), Q9Y4P1; in the data active = inhibition above about 40%
# Target sequence (Q9Y4P1 whole entry, looked up): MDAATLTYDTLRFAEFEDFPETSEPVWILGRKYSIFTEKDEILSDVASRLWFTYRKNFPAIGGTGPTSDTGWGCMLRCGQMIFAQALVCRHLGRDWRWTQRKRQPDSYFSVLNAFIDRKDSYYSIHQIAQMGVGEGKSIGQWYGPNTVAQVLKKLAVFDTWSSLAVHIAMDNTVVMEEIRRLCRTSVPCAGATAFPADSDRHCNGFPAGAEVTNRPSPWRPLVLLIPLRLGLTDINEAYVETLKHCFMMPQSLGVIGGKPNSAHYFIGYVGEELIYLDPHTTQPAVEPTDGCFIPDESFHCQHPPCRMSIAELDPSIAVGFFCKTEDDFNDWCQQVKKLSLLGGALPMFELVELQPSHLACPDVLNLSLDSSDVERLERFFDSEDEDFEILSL
# MC4R antag cAMP = MC4R antagonists of cAMP signaling, primary screen, cell-based, TR-FRET, antagonist arm of biased-ligand search; MC4R-expressing cells, MTII-stimulated cAMP, LANCE TR-FRET; inhibition, % at 6.5 µM; hit rate 0.48% among 360,000; AID 540295, 2011;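 active = inhibition above its plate's cutoff, the mean of tested wells on that plate plus 3 SD, cut at about 29% in these data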
#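 Material: U2OS-MC4R stable cell line | Reagent: Melanotan II challenge after compound preincubation | Doses: One concentration, 6.5 µM nominal | Incubation: 30-min compound preincubation, 1-h Melanotan II challenge, 1-h detection, room temperature | Signal: TR-FRET cAMP assay | Replicates: One well per compound, no replicates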
# SMARCA2 act = SMARCA2 (BRM) function activators, primary screen, cell-based, luminescence, high throughput | MG213 cells, MMTV-luciferase reporter, dexamethasone, overnight | activation, % at 9.1 µM | hit rate 1% among 370,000; in the data active = activation above about 7.8%
# MPTP counter = fluorescence retest of MPTP screen hits in isolated mitochondria, single concentration. shares compounds with MPTP inh. membrane potential, Rhodamine 123 fluorescence. inhibition, % at 10 µM. hit rate 78% among 5,000. AID 624504, 2012; in the data active = inhibition above about 22%
# MPTP swell DR = mitochondrial permeability transition pore inhibitors, dose response, biochemical, absorbance, uHTS hits; shares compounds with MPTP inh; isolated mitochondria swelling; IC50, µM; hit rate 58% among 780; AID 651561, 2012; in the data active = IC50 below about 20 µM
# MPTP cs DR = fluorescent counter-screen in isolated mitochondria, dose response, counter-screen for MPTP inhibitor project, biochemical, fluorescence, uHTS hits | shares compounds with MPTP inh | hit rate 49% among 780 | IC50, µM | AID 651564, 2012 | isolated mitochondria counterscreen, fluorescence read-out; in the data active = IC50 below about 80 µM
# Hits are given with their value; n = inactive; x = no result shown.
SMILES,MC4R ag barr,MPTP inh,ATG4B inh,MC4R antag cAMP,SMARCA2 act,MPTP counter,others
Cc1ccc(OCC(=O)c2cc(C)n(Cc3cccs3)c2C)c([N+](=O)[O-])n1,n,76,n,n,n,67,
CCN(Cc1ccccc1)CC(O)COC(c1ccc(OC)cc1)c1ccc(OC)cc1 (centres undefined),n,79,n,n,n,n,MPTP swell DR=n;MPTP cs DR=54
Nc1cc(S(=O)(=O)Nc2cc(Cl)ccc2Cl)ccc1N1CCOCC1,n,61,n,n,n,n,MPTP swell DR=n;MPTP cs DR=55
CCOC(=O)c1c(NC(=O)CSc2nnc(C)c(=O)[nH]2)sc(C)c1-c1ccc(C)cc1,n,70.0,n,n,n,61.7,
Cc1noc(-c2ccccc2)c1NC(=O)Nc1ccc(Cl)cc1,n,84,n,n,n,97,
Cc1cc(C(=O)Nn2c(-c3ccc(Br)cc3)nc3ccccc3c2=O)ccc1[N+](=O)[O-],n,67.0,n,n,n,86.6,
COc1cc2c(cc1NC(=O)Nc1ccc(C)cc1)oc1ccccc12,n,n,n,n,n,x,
O=C(O)c1cccc(NC(=S)N/N=C/c2ccccc2OCc2ccc(Br)cc2)c1,n,n,n,n,n,x,
O=C(/C=C/c1cc([N+](=O)[O-])ccc1OC(F)F)Nc1cccc([N+](=O)[O-])c1,n,89,n,n,n,n,MPTP swell DR=8.2;MPTP cs DR=<2.5
O=C1NCN(c2ccccc2)C12CCN(CCCC(c1ccc(F)cc1)c1ccc(F)cc1)CC2,n,100,n,n,n,n,MPTP swell DR=7.3;MPTP cs DR=31
COc1ccc(N(CC(=O)Nc2ccc(F)c(Cl)c2)S(=O)(=O)c2c(C)noc2C)cc1,n,68.8,n,n,n,77.7,
O=C(NCCOc1ccccc1)c1cc(C(=O)NCCOc2ccccc2)cc([N+](=O)[O-])c1,n,56.5,n,n,n,92.6,
CC(C)(C)c1ccc(S(=O)(=O)N2CCC(O)(c3ccc(Cl)cc3)CC2)cc1,n,84,n,n,n,92,
CC(C)c1cc(C(=O)Nc2cc(Br)ccc2O)no1,n,58.0,n,n,n,61.5,
CCOC(=S)SCC(=O)Nc1nc(-c2ccc(Br)cc2)cs1,n,80.0,n,n,n,75.1,
Cc1ccccc1NC(=S)Nc1ccc(Br)cc1,n,79.8,n,n,n,82.5,
O=C(CNc1ccc(C(F)(F)F)cc1)Nc1cccc(S(=O)(=O)N2CCCCC2)c1,n,66,x,n,n,90,
COc1ccc(-n2c(N)c(-c3nc4ccccc4n3C)sc2=S)cc1,n,n,n,n,n,x,
O=C(Nc1ccccc1)Nc1nnc(Cc2ccc([N+](=O)[O-])cc2)s1,n,93.2,n,n,n,89.1,
Cc1ccc(Cn2ccc(NC(=O)c3cc(-c4ccc(Br)cc4)on3)n2)cc1,n,n,n,n,n,x,
COCc1cn(-c2ccc3c(c2)[C@]2(CC(=O)N(C)C2c2ccccc2)C(=O)N3CC(C)C)nn1 (some centres undefined),x,x,x,x,n,x,
COC(=O)c1ccc(NS(=O)(=O)c2c(C)nc3sccn3c2=O)cc1,n,n,x,n,n,x,
COc1ccc(Br)cc1CNC(=O)C1CCCN(S(=O)(=O)N2CCC(C)CC2)C1 (centres undefined),n,n,x,n,n,x,
Cc1sc2nc(COC(=O)CNC(=O)c3cc(F)ccc3F)[nH]c(=O)c2c1C,x,x,x,x,n,x,
CC1=CC(=O)C=CC1=Nc1ccc(N(C)C)cc1,x,n,x,x,n,x,
SMILES,MC4R ag barr,MPTP inh,ATG4B inh,MC4R antag cAMP,SMARCA2 act,MPTP counter,others
N#C/C(=C(/O)c1ccc(Cl)c([N+](=O)[O-])c1)c1nc2ccccc2[nH]1,n,78.3,n,n,n,80.6,
COc1ccc(NC(=O)CN(C)S(=O)(=O)c2ccc(Cl)cc2)cc1Cl,n,n,n,n,n,x,
S=C(NCCc1ccccc1)Nc1cccc2cnccc12,n,85.8,n,n,n,85.1,
O=C(Nc1ccc([N+](=O)[O-])cc1)Nc1cnccn1,n,69,n,n,n,89,
CC1(C)CC(=O)C2=C(C1)OC1=C(C(=O)CC(C)(C)C1)C2c1ccc(O)c([N+](=O)[O-])c1,n,n,n,n,n,x,
CCC(C)[C@H](NC(=O)OC(C)(C)C)C(=O)N[C@@H](Cc1ccccc1)C(=O)OC (some centres undefined),x,x,x,x,n,x,
COc1ccc(NC(=O)NC23CC4(C)CC(C)(CC(C)(C4)C2)C3)cc1OC,n,76,n,n,n,51,
COCC(=O)N[C@@H]1C[C@@H]2O[C@H](CO)CC[C@@H]2O[C@@H]1CCc1ccc(-c2ccccc2)cc1,x,x,x,x,n,x,
Cc1ccc(CN2CC(=O)N3[C@H]4c5ccccc5OC[C@@H]4[C@H](c4ccccc4)[C@]3(C)C2=O)cc1,n,n,n,n,n,x,
CC1CCCCC1NC(=S)Nc1ccc(SC(F)F)cc1 (centres undefined),n,66.4,n,n,n,91.0,
O=C(O)c1ccccc1C(=O)Nc1ccc(Br)c(C(F)(F)F)c1,n,n,n,n,n,x,
CCN1CCN(CCCOc2ccc(Cl)cc2Br)CC1,n,n,n,n,n,x,
Cc1ccc(SCc2nc3ccccc3n2CC(=O)Nc2ccc(Cl)cc2)cc1,n,87,n,n,n,87,
OC(CN1CCN(c2cccc(C(F)(F)F)c2)CC1)c1c[nH]c2ccccc12 (centres undefined),n,53,n,n,n,n,MPTP swell DR=n;MPTP cs DR=72
CCc1cccc(NC(=O)Cn2cc(C=O)c3ccccc32)c1,n,73,n,n,n,50,
O=C(/C=C/c1ccccc1)NC(=S)Nc1ccc(N2CCOCC2)c(Cl)c1,n,n,n,n,n,x,
O=CNc1cc(-c2ccc(C(=O)NC3CC3)cc2)cn2c(-c3ccccc3)cnc12,n,n,x,n,n,x,
O=C(Nc1ccccc1)Nc1ccc(Br)cc1F,n,53,n,n,n,84,
CC1CN(c2ccc([N+](=O)[O-])c(NCCOc3ccc(Cl)cc3)c2)CC(C)N1 (centres undefined),n,n,n,n,n,x,
CCOc1cc(CNC2CCCC2)cc(Cl)c1OCc1ccccc1,n,68.1,n,n,n,n,MPTP swell DR=3.12;MPTP cs DR=48.8
CCOC(=O)Cn1cc(CN2C(C(=O)OC)CN(C3CCCC3)CCS2(=O)=O)nn1 (centres undefined),x,x,x,x,n,x,
CC(C)(C)C(=O)OC12CCCN(C1)/C(=C/c1ccccc1)C2 (centres undefined),x,x,x,x,n,x,
CCN(CC)S(=O)(=O)c1cc(NC(=O)CNc2cccc(S(=O)(=O)N3CCCC3)c2)ccc1C,n,54,n,n,x,95,
O=C(O)CCCNc1c(C(=O)Nc2ccc(Cl)cc2)cc([N+](=O)[O-])cc1[N+](=O)[O-],n,87.7,n,n,n,93.7,
CS(=O)(=O)c1ccc(C(=O)NC2CCCCC2)cc1,n,n,n,n,n,x,

# Screening results: PubChem, several laboratories
